Laboratory results as given in ChEMBL document CHEMBL4477197, “Antitumor Activity of Spicatoside A by Modulation of Autophagy and Apoptosis in Human Colorectal Cancer Cells” (J Nat Prod, 2016).
Active and inactive are the calls of the source. No cut-off for these calls is given here.

Tests used:
HCT-116 [1] = test: Induction of apoptosis in human HCT116 cells assessed as activation of caspase 8 at 10 to 30 uM after 48 hrs by Western blot analysis; assay type: functional, cell-based
Procedure, shortened: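 HCT116 cells were treated with the indicated concentrations for 48 h. Lysates were prepared in SDS sample buffer and 10–30 μg protein was separated by SDS-PAGE, blotted to PVDF and blocked in 5% BSA. Cleaved caspase-8, -9, -3 and PARP were detected by ECL.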

HCT-116 [2] = test: Induction of autophagy in human HCT116 cells assessed as formation of acidic vesicular organelles at 20 uM after 24 hrs in presence of bafilomycin A1 by acridine orange staining based assay; assay type: functional, cell-based
Procedure, shortened: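 Cells were seeded at 1 × 10^5/well, grown 24 h, then treated 24 h with 20 μM compound, 2.5 nM bafilomycin A1, or both. They were stained with acridine orange (2 μg/mL) for 15 min and washed in DPBS. AO-positive cells were quantified by high-content imaging and expressed as an index versus vehicle. Triplicates.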

HCT-116 [3] = test: Growth inhibition of human HCT116 cells at 5 to 40 uM in presence of autophagy inhibitor 3-MA after 48 hrs by SRB assay; assay type: functional, cell-based
Procedure, shortened: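 SRB proliferation assay on HCT116 cells given graded concentrations for 48 h with or without 2 mM 3-MA. Cells were TCA-fixed, stained with 0.4% SRB, solubilized in 10 mM Tris pH 10.0 and read at 515 nm. Growth was normalized to day-zero and vehicle wells. Means ± SD, n = 3.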

HCT-116 [4] = test: Cell cycle arrest in human HCT116 cells assessed as accumulation at subG1 phase at 10 uM after 48 hrs by propidium iodide staining based flow cytometry; assay type: functional

In the case of `C[C@H]1CC[C@@]2(OC1)O[C@H]1C[C@H]3[C@@H]4CC=C5C[C@@H](O)C[C@@H](O[C@@H]6O[C@H](C)[C@H](O)[C@H](O[C@@H]7OC[C@@H](O)[C@H](O)[C@H]7O)[C@H]6O[C@@H]6O[C@H](CO)[C@@H](O)[C@H](O)[C@H]6O)[C@]5(C)[C@H]4CC[C@]3(C)[C@H]1[C@@H]2C`, the Activity (HCT-116 [1]) is reported as “Active”, the Activity (HCT-116 [2]) is reported as “inactive” and the “growth inhibition (GI)” value (HCT-116 [3]) is reported as “Active”. The Activity (HCT-116 [4]) was 5.52%.
